# According to ChEMBL document CHEMBL3046951, “Volatile constituents from the leaves of Callicarpa japonica Thunb. and their antibacterial activities” (2004):
# Legend:
# [1] = test system: Escherichia coli; test: microbe, parasite or virus in culture; details: O157:H7 ATCC 43894, 72 h, read-out: GI
# [2] = test system: Bacillus cereus; test: microbe, parasite or virus in culture; details: ATCC 11778, 72 h, read-out: GI
# [3] = test system: Listeria monocytogenes; test: microbe, parasite or virus in culture; details: ATCC 19111, 72 h, read-out: GI
# [4] = test system: Salmonella typhimurium; test: microbe, parasite or virus in culture; details: Salmonella enterica, ATCC 14028, 72 h, read-out: GI
# [5] = test system: Vibrio parahaemolyticus; test: microbe, parasite or virus in culture; details: ATCC 33844, 72 h, read-out: GI
# [6] = test system: Staphylococcus aureus; test: microbe, parasite or virus in culture; details: ATCC 25923, 72 h, read-out: GI
# [7] = test system: Listeria monocytogenes; test: Antimicrobial activity against Listeria monocytogenes ATCC 19111 assessed as growth inhibition rate at 3.64 mg/l after 72 hr by spectrophotometry; type: functional; details: ATCC 19111, 72 h, read-out: GI
# Summary of the method: (§1)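 L. monocytogenes was grown at 30 °C in tryptic soy broth, subcultured for 18 h, and exposed to pure volatile compounds (>95% purity). Growth was followed by Bioscreen C optical density every 24 h for 72 h against a 10% Tween 80 control.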
# [8] = test system: Vibrio parahaemolyticus; test: Antimicrobial activity against Vibrio parahaemolyticus ATCC 33844 assessed as growth inhibition rate at 3.64 mg/l after 72 hr by spectrophotometry; type: functional; details: ATCC 33844, 72 h, read-out: GI
# [9] = test system: Bacillus cereus; test: Antimicrobial activity against Bacillus cereus ATCC 11778 assessed as growth inhibition rate at 3.64 mg/l after 72 hr by spectrophotometry; type: functional; details: ATCC 11778, 72 h, read-out: GI
# Summary of the method: (§2)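 Pure volatile compounds (purity >95%; one at 90%) were tested against B. cereus ATCC 11778. The strain was grown at 30 °C in nutrient broth for 24 h, then subcultured for 18 h. Optical density was read in a Bioscreen C every 24 h for 72 h, with 10% Tween 80 as the control.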
# [10] = test system: Salmonella typhimurium; test: Antimicrobial activity against Salmonella enterica subsp. enterica serovar Typhimurium ATCC 14028 assessed as growth inhibition rate at 3.64 mg/l after 72 hr by spectrophotometry; type: functional; details: ATCC 14028, 72 h, read-out: GI
# Summary of the method: (§3)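 Salmonella Typhimurium ATCC 14028 grown in nutrient broth at 30 °C, precultured 24 h, then subcultured 1:100 for 18 h before testing. Single volatile compounds (>95% pure) were added. OD was read every 24 h over 72 h in a Bioscreen C, with 10% Tween 80 as the comparison control.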
# [11] = test system: Staphylococcus aureus; test: Antimicrobial activity against Staphylococcus aureus ATCC 25923 assessed as growth inhibition rate at 3.64 mg/l after 72 hr by spectrophotometry; type: functional; details: ATCC 25923, 72 h, read-out: GI
# [12] = test system: Escherichia coli; test: Antimicrobial activity against Escherichia coli O157:H7 ATCC 43894 assessed as growth inhibition rate at 3.64 mg/l after 72 hr by spectrophotometry; type: functional; details: O157:H7 ATCC 43894, 72 h, read-out: GI
# [13] = test system: Escherichia coli; test: Antimicrobial activity against Escherichia coli O157:H7 ATCC 43894 assessed as growth inhibition rate at 1.44 mg/l after 72 hr by spectrophotometry; type: functional; details: O157:H7 ATCC 43894, 72 h, read-out: GI
# [14] = test system: Vibrio parahaemolyticus; test: Antimicrobial activity against Vibrio parahaemolyticus ATCC 33844 assessed as growth inhibition rate at 1.44 mg/l after 72 hr by spectrophotometry; type: functional; details: ATCC 33844, 72 h, read-out: GI
# [15] = test system: Salmonella typhimurium; test: Antimicrobial activity against Salmonella enterica subsp. enterica serovar Typhimurium ATCC 14028 assessed as growth inhibition rate at 1.44 mg/l after 72 hr by spectrophotometry; type: functional; details: ATCC 14028, 72 h, read-out: GI
# Summary of the method: as §3
# [16] = test system: Bacillus cereus; test: Antimicrobial activity against Bacillus cereus ATCC 11778 assessed as growth inhibition rate at 1.44 mg/l after 72 hr by spectrophotometry; type: functional; details: ATCC 11778, 72 h, read-out: GI
# Summary of the method: as §2
# [17] = test system: Listeria monocytogenes; test: Antimicrobial activity against Listeria monocytogenes ATCC 19111 assessed as growth inhibition rate at 1.44 mg/l after 72 hr by spectrophotometry; type: functional; details: ATCC 19111, 72 h, read-out: GI
# Summary of the method: as §1
# [18] = test system: Staphylococcus aureus; test: Antimicrobial activity against Staphylococcus aureus ATCC 25923 assessed as growth inhibition rate at 1.44 mg/l after 72 hr by spectrophotometry; type: functional; details: ATCC 25923, 72 h, read-out: GI
smiles,measurement,setting,value
CCO [ALCOHOL],inhibition of growth at 104.72 µg/mL,[1],2%
same,inhibition of growth at 104.72 µg/mL,[2],0%
same,inhibition of growth at 104.72 µg/mL,[3],0%
same,inhibition of growth at 104.72 µg/mL,[4],3.4%
same,inhibition of growth at 104.72 µg/mL,[5],3.9%
same,inhibition of growth at 104.72 µg/mL,[6],3.2%
CCc1ccco1,inhibition of growth at 3.64 µg/mL,[7],0%
same,inhibition of growth at 3.64 µg/mL,[8],2.3%
same,inhibition of growth at 3.64 µg/mL,[9],0%
same,inhibition of growth at 3.64 µg/mL,[10],1.6%
same,inhibition of growth at 3.64 µg/mL,[11],4.3%
same,inhibition of growth at 3.64 µg/mL,[12],0%
CCOC(C)=O [ETHYL ACETATE],inhibition of growth at 1.44 µg/mL,[13],0%
same,inhibition of growth at 1.44 µg/mL,[14],4.5%
same,inhibition of growth at 1.44 µg/mL,[15],9.3%
same,inhibition of growth at 1.44 µg/mL,[16],0%
same,inhibition of growth at 1.44 µg/mL,[17],0%
same,inhibition of growth at 1.44 µg/mL,[18],6.6%
